# Hits are enriched below; roughly 5.1% of the tested compounds scored in any of these assays.
# NF-kB expr up = activators of NF-kB expression in neurons, primary screen, cell-based, HTS. fold change at 12.5 µM. human neuronal cells, NF-kB reporter expression; hits give high values. hit rate 1.6% among 190,000; in the data active = fold change above about 3.3
# STAT1 inh = STAT1 signaling inhibitors, primary screen, cell-based, HTS, luciferase reporter | NIH 3T3 STAT1-luciferase reporter, IFN-gamma, luminescence | inhibition, % at 5.5 µM | hit rate 0.35% among 200,000;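 active = inhibition above a set limit, the mean inhibition across all tested compounds plus 3 SD, cut at about 34% in these data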;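 also: 0% = IFN-gamma with DMSO and 100% = IFN-gamma with 300 µM nifuroxazide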
# STAT1 activator = STAT1 signaling activators, primary screen, cell-based, HTS, luciferase reporter; NIH 3T3 STAT1-luciferase reporter, IFN-gamma, luminescence; 100% = IFN-gamma alone, no compound; hit rate 2.6% among 200,000; activation (% of control), % at 5.5 µM; AID 932, 2007;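 active = activation above the screen-wide mean activation plus 3 SD, cut at about 130% in these data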;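 also: raw ratio to IFN-gamma control signal so 100% means no change and 0% no light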
# STAT3 activator = IL-6 driven STAT3 reporter potentiators, primary screen, U3A cells, luciferase, luminescence, MLSCN library. IL-6 STAT3-luciferase reporter; 100% = signal with IL-6 EC80 alone. activation (% of control), % at 5.6 µM. hit rate 0.91% among 190,000;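 active = activation above the screen-wide mean of compound activation plus 3 SD, cut at about 130% in these data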;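 also: 0% = background luminescence of wells with medium and substrate only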
#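 Assay system – human STAT1-deficient U3A cells with stable STAT3-luciferase reporter · Also added – IL-6 (33 ng/mL) · Schedule – compound 1 h, then IL-6 6 h at 37 °C · Technique – reporter luminescence signal · Evaluation – % activation versus median of IL-6-stimulated wells · Benchmarks – IL-6-only wells as 100% reference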
# STAT3 inh = IL-6 driven STAT3 reporter inhibitors, primary screen, U3A cells, luciferase, luminescence, MLSCN library; IL-6 STAT3-luciferase reporter; host cell line lacks STAT1; inhibition, % at 5.5 µM; hit rate 0.89% among 190,000;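 active = inhibition above the mean inhibition across all screened compounds plus 3 SD, cut at about 44% in these data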;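 also: 0% = DMSO only wells and 100% = 100 µM nifuroxazide control wells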
# APP 5'UTR act = activators of APP 5'UTR luciferase reporter, primary screen, SH-SY5Y cells | hit rate 1% among 190,000 | AID 1276, 2008 | activation, % at 2 µM | SH-SY5Y APP 5'UTR luciferase reporter, luminescence; zero percent = DMSO vehicle wells;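 active = activation above a set limit, based on mean plus 3 SD of controls, cut at about 140% in these data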
# * hit, by the source's call.
SMILES,NF-kB expr up,STAT1 inh,STAT1 activator,STAT3 activator,STAT3 inh,APP 5'UTR act
COc1ccccc1OCc1nc2ccccc2[nH]1,4.01*,-34.2,131.7*,94.8,9.8,83.0
COCCNC(=O)COC(=O)c1ccc(OCC(=O)Nc2ccccc2OC)c(OC)c1,1.05,-3.3,101.7,101.7,4.8,-3.1
COc1cc(/C=C/C(=O)c2ccc(O)cc2)ccc1OCC#N,3.72*,8.4,92.6,88.6,16.8,-14.7
O=C1NN=COc2ccccc21,1.03,2.7,96.6,133.3*,-28.4,5.4
O=C(c1ccc(S(=O)(=O)c2cccc(Cl)c2)c([N+](=O)[O-])c1)N1CCN(Cc2ccccc2)CC1,1.45,11.4,89.8,86.4,16.3,-9.2
O=C(O)c1ccc(-c2nc(-c3cccc(C(F)(F)F)c3)cs2)cc1,1.12,7.7,91.1,98.8,9.7,17.5
O=[N+]([O-])c1ccc2c(c1)ncn2-c1ccccc1,1.24,-24.6,122.3,86.6,19.8,5.1
CC12CCCCN1CCCc1c2[nH]c2ccccc12 (configuration not stated),0.91,-5.0,104.6,135.6*,-36.3,-3.9
CC(C)C(=O)Nc1cccc(NC(=O)c2cc3ccccc3o2)c1,1.54,-30.9,130.5*,93.6,9.8,36.0
CCCCOc1ccc(-c2nnn(CC(=O)NCc3ccco3)n2)cc1,1.85,-19.2,117.5,107.8,-4.6,7.4
Cc1ccc(NC(=S)N(Cc2ccc(Br)cc2)Cc2ccc(C(=O)O)cc2)cc1C,0.98,-12.5,111.1,98.0,4.6,20.9
C/C(=N\Nc1ncc(Cl)cc1Cl)c1ccc(N2CCOCC2)cc1,1.5,-14.2,111.2,95.1,9.4,62.8
COc1ccc(C)cc1NC(=O)c1cc2ccccc2o1,1.33,-15.9,114.5,130.8,-28.0,7.0
CSc1ccc(/C=C/C(=O)Nc2ccccc2)cc1,6.28*,53.3*,49.8,36.5,79.2*,210.3*
Cc1ccc(Cl)cc1NC(=S)N(CCN(C)C)C(C)c1ccccn1 (configuration not stated),1.35,-0.4,98.7,96.7,13.8,-1.7
CCC(=O)Nc1ccc2nc(C3CC3)n(Cc3ccccc3)c(=O)c2c1,1.68,-16.7,115.3,113.9,-10.4,0.8
Cc1cccc(NC(=O)c2cc(=O)c3ccccc3o2)n1,1.01,-37.4,134.1*,85.3,20.9,9.2
S=C(Nc1ccccc1)Nc1nc2ccccc2n1CCOc1ccc(Br)cc1,1.05,8.1,92.6,100.4,-1.0,10.5
O=C(c1cc2ccc([N+](=O)[O-])cc2oc1=O)N1CCOCC1,0.96,7.4,91.4,93.7,12.5,57.2
CC(=O)Nc1ccc(-c2cn3cc(C)ccc3n2)cc1,5.93*,-33.6,130.0*,69.3,37.6,149.4*
COc1ccc(N2CCN(C(=O)c3cc4c(-c5ccc(Cl)cc5)nn(C)c4s3)CC2)cc1,0.56,11.5,89.5,133.3*,-29.9,2.2
Fc1ccc(C2c3[nH]c4ccccc4c3CCN2Cc2ccoc2)cc1 (configuration not stated),1.12,-1.1,99.6,115.4,-13.1,0.5
C/C(=N\NC(=O)c1ccccc1NC(=O)c1ccc(Cl)cc1)c1ccncc1,3.16,96.4*,10.9,7.6,105.8*,62.1
COc1ccc2c(c1OC)C(=O)N(c1ccc(C)cc1)C2=O,1.41,-31.0,128.8*,103.3,5.7,-7.7
CCOc1ccc(NC(=O)Nc2cc(C)ccc2F)cc1,2.38,-31.3,128.9*,95.1,7.4,130.9
CN(c1ccc(O)cc1)c1nc(-c2cccs2)cs1,6.98*,-44.0,140.8*,101.2,4.3,172.8*
CC(=O)NCc1ccc(-c2nc3ccccc3s2)cc1,1.13,-44.0,136.4*,83.3,24.4,151.4*
CCS(=O)(=O)N1Cc2ccccc2CC1C(=O)Nc1nc2ccccc2[nH]1 (configuration not stated),0.86,-20.5,117.9,114.2,-10.0,181.9*
